A selection: hits, their analogues and other compounds. The true share with any hit is near 2.3%.
TRPC4 act – TRPC4 (mouse) channel activation | Q9QUQ5 | HEK293 TRPC4beta/mu-opioid, Fluo4 calcium fluorescence; stronger effect = higher value | B-score at 10 µM | 310,000 compounds, 0.49% hits | AID 2237;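 active means B-score above 5 SD of library B-scores, and initial fluorescence ratio not above library mean plus 5 SD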;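 further: positive B-score marks a calcium rise read as TRPC4 activation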
Target sequence (Q9QUQ5 whole entry, looked up): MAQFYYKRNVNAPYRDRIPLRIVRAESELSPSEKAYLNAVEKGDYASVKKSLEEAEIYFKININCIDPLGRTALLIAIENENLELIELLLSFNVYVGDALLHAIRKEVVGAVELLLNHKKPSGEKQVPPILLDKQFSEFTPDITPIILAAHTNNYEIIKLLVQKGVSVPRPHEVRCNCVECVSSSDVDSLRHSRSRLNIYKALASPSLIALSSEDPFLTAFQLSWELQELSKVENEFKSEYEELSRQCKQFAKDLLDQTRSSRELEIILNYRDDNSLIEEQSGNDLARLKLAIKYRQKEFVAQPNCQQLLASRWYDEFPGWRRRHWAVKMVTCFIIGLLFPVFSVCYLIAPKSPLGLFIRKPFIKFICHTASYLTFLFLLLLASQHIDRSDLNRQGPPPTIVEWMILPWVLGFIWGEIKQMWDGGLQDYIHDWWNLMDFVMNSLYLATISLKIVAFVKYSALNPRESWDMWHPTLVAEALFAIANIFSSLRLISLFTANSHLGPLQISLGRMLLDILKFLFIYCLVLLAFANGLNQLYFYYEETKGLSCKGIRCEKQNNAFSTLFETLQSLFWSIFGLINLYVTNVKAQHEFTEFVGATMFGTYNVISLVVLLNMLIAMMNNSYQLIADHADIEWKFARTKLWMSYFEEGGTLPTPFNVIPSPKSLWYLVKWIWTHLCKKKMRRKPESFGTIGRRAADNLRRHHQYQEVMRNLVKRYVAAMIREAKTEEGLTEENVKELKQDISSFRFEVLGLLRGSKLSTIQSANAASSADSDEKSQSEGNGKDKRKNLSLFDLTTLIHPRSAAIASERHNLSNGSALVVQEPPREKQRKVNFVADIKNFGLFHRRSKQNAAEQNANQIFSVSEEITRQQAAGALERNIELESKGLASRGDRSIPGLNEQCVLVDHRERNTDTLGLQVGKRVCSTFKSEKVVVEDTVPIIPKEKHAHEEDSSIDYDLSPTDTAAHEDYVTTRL
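Assay system: HEK293 stable line with TRPC4beta plus mu-opioid receptor; schedule: 45 min room-temperature Fluo4 loading, 110 s read; technique: kinetic Fluo4 calcium fluorescence; evaluation: integrated baseline-normalised fluorescence ratio, converted to per-well B score; controls: buffer (low) and maximal DAMGO (high)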
TRPC4 block – TRPC4 (mouse) channel inhibition. 300,000 compounds, 0.39% hits. HEK293 TRPC4beta/mu-opioid, DAMGO-evoked Fluo4 calcium flux; stronger effect = lower value. B-score at 10 µM;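 active means B-score over 3 SD under the library average, no early fluorescence shift, positive overall ratio signal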
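Assay system – HEK293 line stably carrying TRPC4beta and mu-opioid receptor · Doses – single dose · Detection – Fluo4 calcium-dye fluorescence, kinetic read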
TRPC4 PAM – allosteric potentiators of mouse TRPC4 channel. 310,000 compounds, 0.42% hits. AID 2227. B-score at 10 µM. HEK293 TRPC4beta/mu-opioid, DAMGO EC20, Fluo-4 Ca2+ flux; stronger effect = higher value;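 active means B-score of calcium response area above 5 SD of library B-scores, with initial fluorescence ratio within 5 SD of library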;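 further: B-score of integrated fluorescence ratio over time as area under calcium response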
TRPC6 inh – inhibitors of mouse TRPC6 channel; Q61143; HEK293-TRPC6, membrane potential dye, ACh-evoked depolarization; stronger effect = lower value; B-score at 10 µM; 310,000 compounds, 1.1% hits;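 active means B-score under library mean minus 3 SD, initial fluorescence not abnormally high, positive integrated signal ratio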;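 further: B-score derived from integrated fluorescence ratio over the kinetic read; more negative B-score means stronger inhibition of depolarization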
TRPC6 act – mouse TRPC6 channel activation; Q61143; HEK293-TRPC6 membrane potential dye fluorescence; stronger effect = higher value; B-score at 10 µM; 310,000 compounds, 0.13% hits;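 active means B-score of the integrated fluorescence ratio above library mean plus 3 SD, and starting fluorescence ratio within library mean plus 5 SD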;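 further: higher score means more depolarization so channel activation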
TRPC4 spec 2 – second check of whether TRPC6 inhibitors also affect mouse TRPC4; shares compounds with TRPC6 inh; HEK293 TRPC4/MOR, membrane potential dye fluorescence; channel activated by saturating DAMGO dose; inhibition, % at 10 µM; 920 compounds, 42% hits; AID 2776;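 active means compounds whose fluorescence signal differed from control wells by over 3 SD, either direction, in both duplicate plates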
TRPC4 spec – tests whether TRPC6 inhibitors also affect mouse TRPC4; HEK293 TRPC4/mu-opioid, membrane potential fluorescence; 920 compounds, 61% hits; shares compounds with TRPC6 inh; activity change, negative = inhibition, % at 10 µM; AID 2777;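 active means rise or fall in signal beyond 3 SD of buffer-only wells in both replicate plates, either sign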;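 further: integrated kinetic ratio of fluorescence range over baseline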
HEK293 MPD ctr 2-1 – parental HEK293 nonspecific activity of TRPC6 inhibitors, second screen; 920 compounds, 31% hits; signal change vs control, % at 10 µM; shares compounds with TRPC6 inh; parental HEK293 membrane potential dye fluorescence; maximal acetylcholine challenge after compound addition; AID 2779;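 active means membrane potential signal moving either way by over 3 SD of the maximum-effect control, in both duplicate plates, meaning non-specific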
HEK293 MPD ctr-1 – checks TRPC6 inhibitor effects in parental HEK293 cells | shares compounds with TRPC6 inh | membrane potential signal change, % at 10 µM | 920 compounds, 60% hits | parental HEK293 membrane potential dye fluorescence | AID 2780;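 active means membrane potential signal shifting up or down by more than 3 SD of buffer-only wells, on both duplicate plates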
HEK293 MPD ctr-2 – counter-screen for TRPC6 modulators: effect in parental HEK293 cells. shares compounds with TRPC6 inh. membrane potential dye fluorescence. membrane potential signal change, % at 10 µM. 2,400 compounds, 51% hits. AID 488924;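 active means membrane potential signal moves up or down beyond 5 SD from buffer-only wells, on both duplicate plates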
HEK293 MPD ctr 2-2 – second counter-screen for TRPC6 modulators: effect in parental HEK293 cells. shares compounds with TRPC6 inh. membrane potential dye fluorescence; after compound, maximal acetylcholine stimulation. inhibition, % at 10 µM. 2,400 compounds, 14% hits;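 active means membrane potential signal drops by more than 5 SD from the mean control signal, in both duplicate plates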;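 further: plate controls were acetylcholine ECmax control wells for no effect and buffer only wells for full effect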
TRPC4/MOR mod – mouse TRPC4 off-target activity of TRPC6 modulators; HEK293 TRPC4/mu-opioid, membrane potential fluorescence; AID 488927; percent change from control (negative = decrease, positive = increase), % at 10 µM; shares compounds with TRPC6 inh; 2,400 compounds, 69% hits;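 active means membrane potential signal moved up or down beyond 5 SD of buffer control wells, in both duplicate plates, actives on both sides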;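 further: plate controls were assay buffer wells for no effect and DAMGO maximal-effect wells for full effect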
TRPC4 ctr inh 2 – second check of whether TRPC6 modulators also affect mouse TRPC4. shares compounds with TRPC6 inh. HEK293 TRPC4/mu-opioid, membrane potential dye fluorescence; stimulated with maximal-effect DAMGO. inhibition, % at 10 µM. 2,400 compounds, 55% hits. AID 488928;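 active means drop in membrane potential signal beyond 5 SD of the control wells in both duplicate plates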;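 further: TRPC4 counter screen for TRPC6 hits run under conditions tuned for TRPC6 not TRPC4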
TRPC6 block conf – mouse TRPC6 inhibitor confirmation; inhibition, % at 10 µM; 3,300 compounds, 43% hits; HEK293-TRPC6, membrane potential dye, ACh-evoked depolarization; shares compounds with TRPC6 inh;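 active means fluorescence ratio falls more than 5 SD below the full-stimulation control mean, in both duplicate runs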;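 further: integrated fluorescence ratio of peak minus minimum over baseline after agonist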
TRPC6 act conf – mouse TRPC6 activator confirmation | activation, % at 10 µM | 2,800 compounds, 11% hits | AID 488961 | shares compounds with TRPC6 inh | HEK293-TRPC6 membrane potential dye fluorescence, FDSS;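 active means ratio signal rise beyond 5 SD above unstimulated control wells' mean, seen in both duplicate runs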;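 further: plate controls were buffer EC0 wells for no effect and acetylcholine ECmax response for full effect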
* hit, by the source's call; i = inactive; . = no result given.

SMILES | TRPC4 act | TRPC4 block | TRPC4 PAM | TRPC6 inh | TRPC6 act | HEK293 MPD ctr-2 | HEK293 MPD ctr 2-2 | TRPC4/MOR mod | TRPC4 ctr inh 2 | TRPC6 block conf | TRPC6 act conf | others
CN(C)CCCn1c(SCC(=O)Nc2sc3c(c2C#N)CCCC3)nnc1-c1ccncc1 | i | i | i | i | 16* | 187%* | i | 28%* | i | i | 76%*
CS(=O)(=O)NCCNc1ncc(C(F)(F)F)cc1Cl | i | i | i | i | i | . | . | . | . | . | .
Cc1cc(NC(=O)CNCC(c2ccccc2)N(C)C)c([N+](=O)[O-])cc1C (stereo not drawn) | i | i | i | -9.4* | i | . | . | . | . | i | i | TRPC4 spec 2=64%*;TRPC4 spec=-12%*;HEK293 MPD ctr 2-1=i;HEK293 MPD ctr-1=-151%*
CCN(CC)CCCNc1nc2cc(OC)c(OC)cc2c2nc(-c3cccnc3)nn12 | i | i | i | -8* | i | . | . | . | . | 77%* | i | TRPC4 spec 2=65%*;TRPC4 spec=-30%*;HEK293 MPD ctr 2-1=-68%*;HEK293 MPD ctr-1=-446%*
COc1ccc(CCn2c(=N)c(C(=O)NC3CCCC3)cc3c(=O)n4ccccc4nc32)cc1 | i | i | i | -6.5* | i | 169%* | 114%* | 26%* | 86%* | 64%* | i
Cc1cc(-c2nnnn2-c2cc(Cl)cc(Cl)c2)no1 | i | i | i | i | i | . | . | . | . | . | .
Oc1ccc(-c2nc3ccccc3s2)c(O)c1 | i | i | i | -5.4* | i | i | i | i | i | i | i
CCCCc1nc2ccccc2c(N)c1CCC (tested in a mixture with another compound) | i | -6* | i | -7.6* | i | . | . | . | . | 59%* | i | TRPC4 spec 2=15%*;TRPC4 spec=i;HEK293 MPD ctr 2-1=i;HEK293 MPD ctr-1=0.7%*
COc1ccc(-c2[nH]ncc2-c2ccc(Cl)cc2)c(O)c1 | i | i | i | i | i | . | . | . | . | . | .
Cc1ccc(N2CCOCC2)c2c1C(=O)c1ccccc1C2=O | i | i | i | -5.1* | i | -195%* | i | -34%* | 71%* | 43%* | i
COc1ccc(C(C(=O)NC2CCCC2)N(C(=O)c2csnn2)C2CCCC2)cc1 (stereo not drawn) | i | i | i | -6.3* | i | i | i | 18%* | i | i | .
COCCCC1CCN(C(=O)C2CCC(=O)N(CCc3cccc(F)c3)C2)CC1 (stereo not drawn) | i | i | i | i | i | . | . | . | . | . | .
COC(c1ccccc1)c1nnc(CCC(=O)N(C)Cc2cccc(-n3cccn3)c2)o1 (stereo not drawn) | i | i | i | i | 16* | i | i | 8.5%* | i | i | i
CCN1CCCC1CNC(=O)C1CCN(Cc2nc(-c3cccc(Br)c3)oc2C)CC1 (stereo not drawn) | i | i | i | -8.9* | i | . | . | . | . | i | i | TRPC4 spec 2=60%*;TRPC4 spec=-18%*;HEK293 MPD ctr 2-1=i;HEK293 MPD ctr-1=-240%*
Cc1cc(C(=O)N/N=C/C=C/c2cccc([N+](=O)[O-])c2)n[nH]1 | i | i | i | i | i | . | . | . | . | . | .
O=C1NC(Cc2c[nH]c3ccccc23)C(=O)N1Cc1ccc(CN2C(=O)NC(Cc3c[nH]c4ccccc34)C2=O)cc1 (stereo not drawn) | i | i | i | -5.3* | i | i | i | i | i | i | i
Cc1cccc(OCCCC(=O)NCC(=O)Nc2cccc(C)c2C)c1 | i | i | i | i | i | . | . | . | . | . | .
Cc1ccc(-c2nc(NCCN3CCOCC3)c3ccccc3n2)cc1 | i | i | i | -6.2* | i | -210%* | i | -38%* | 74%* | 62%* | i
COCCNc1nc2nonc2nc1N1C[C@H]2CC[C@H]1C2 | i | i | i | i | i | . | . | . | . | . | .
CN1CCN(c2ccc(NC(=O)COc3ccc4ccccc4c3)cc2)CC1 | i | i | i | i | i | . | . | . | . | . | .
CN(C)S(=O)(=O)c1ccc(C(=O)Nc2nnc(-c3ccc4c(c3)CCCC4)o2)cc1 | i | i | i | -5.6* | i | i | i | i | i | i | i
Brc1cc2c(cc1CN1CCc3ccccc3C1)OCO2 | i | i | i | -7.3* | i | . | . | . | . | i | i | TRPC4 spec 2=i;TRPC4 spec=i;HEK293 MPD ctr 2-1=i;HEK293 MPD ctr-1=i
CCc1nnc(NC(=O)CSc2nc3cc(OC)ccc3cc2C)s1 | i | i | i | i | i | . | . | . | . | . | .
CN1CCCC1CCNc1ccc2c(=O)c3ccccc3oc2c1 (stereo not drawn) | i | i | i | -9.5* | i | . | . | . | . | i | i | TRPC4 spec 2=74%*;TRPC4 spec=-10%*;HEK293 MPD ctr 2-1=i;HEK293 MPD ctr-1=i
C=CCOc1cccc(C2C(C(=O)c3ccco3)=C(O)C(=O)N2Cc2ccco2)c1 (stereo not drawn) | i | i | i | i | i | . | . | . | . | . | .
CCCn1cnc2cc(NCc3ccc(Br)cc3)ccc21 | i | i | i | i | i | . | . | . | . | . | .
Cc1c(C(=O)O)oc2c1/C(=N\O)CC(C)(C)C2 | i | i | i | i | i | . | . | . | . | . | .
CCCCN1C2=NCCCN2c2ccccc21 | i | i | i | i | i | . | . | . | . | . | .
